MEKK2 mut-MEK5: MEK5 binding signal on mutant MEKK2 PB1, primary screen, biochemical, multiplex bead flow cytometry, Alexa488-MEK5 | Alexa488-MEK5 binding to MEKK2 mutant | percent response, % at 10 µM | 290,000 compounds, 0.35% hits | AID 1530, 2009; in the data active = percent response above about 24%, passing the limit was not always enough
Hep lipid drop: inhibitors of hepatocyte lipid droplet formation, primary screen, imaging, high-throughput imaging, BODIPY stain | AID 1656, 2009 | 240,000 compounds, 0.4% hits | inhibition, % at 6.5 µM | AML12 mouse hepatocytes, oleate lipid droplets;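 active = lipid droplet intensity inhibited by at least 50%, with more than 500 cells counted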
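Assay system: AML12 mouse liver cells | Compound dosing: One dose, 6.5 µM compound | Read-out basis: Droplet intensity reduction, % inhibition | Measured by: Fluorescence imaging, 20x objective, two fields per well | Schedule: Overnight treatment with compound plus oleate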
MEKK2wt PB1 HTS: modulators of MEK5 binding to wildtype MEKK2, primary screen, biochemical, multiplex bead flow cytometry, Alexa488-MEK5 | binding response (% of control), % at 10 µM | 290,000 compounds, 1.1% hits | Alexa488-MEK5 binding to MEKK2 WT; actives lie on both sides; in the data active = binding response below about 67% or above about 130%
MEKK3 PB1 HTS: modulators of MEKK3-MEK5 PB1 binding, primary screen, biochemical, wildtype MEKK3, multiplex bead flow cytometry, Alexa488-MEK5; bead-based flow cytometry, Alexa488-MEK5 binding to MEKK3; actives lie on both sides; 0 = blocked by unlabeled MEK5, 100 = vehicle; 290,000 compounds, 1.4% hits; binding response (% of control), % at 10 µM; AID 1529, 2009; Mitogen-activated protein kinase kinase kinase 3 (Homo sapiens), Q99759;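 active = binding response more than 3 SD above or below the average of its plate-row segment, actives on both sides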;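 note: Alexa488 bead fluorescence after subtracting the streptavidin-only scavenger bead signal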
Target sequence (Q99759 whole entry, looked up): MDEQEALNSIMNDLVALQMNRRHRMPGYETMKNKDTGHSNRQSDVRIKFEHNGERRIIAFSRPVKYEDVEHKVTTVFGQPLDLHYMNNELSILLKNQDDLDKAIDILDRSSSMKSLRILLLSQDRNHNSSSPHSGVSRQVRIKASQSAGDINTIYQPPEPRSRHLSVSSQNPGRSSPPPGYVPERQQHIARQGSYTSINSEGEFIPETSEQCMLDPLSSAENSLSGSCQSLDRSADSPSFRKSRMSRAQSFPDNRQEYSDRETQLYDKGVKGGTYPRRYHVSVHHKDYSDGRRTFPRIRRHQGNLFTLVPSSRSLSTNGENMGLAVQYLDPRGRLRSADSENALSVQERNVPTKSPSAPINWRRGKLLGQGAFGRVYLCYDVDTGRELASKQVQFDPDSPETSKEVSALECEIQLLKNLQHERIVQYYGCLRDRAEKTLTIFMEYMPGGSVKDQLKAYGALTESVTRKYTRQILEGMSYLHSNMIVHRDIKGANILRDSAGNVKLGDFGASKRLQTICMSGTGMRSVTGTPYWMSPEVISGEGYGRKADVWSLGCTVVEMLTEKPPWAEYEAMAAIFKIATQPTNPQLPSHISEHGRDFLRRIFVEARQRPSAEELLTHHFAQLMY
MEKK2wt confirm: modulators of MEK5 binding to wildtype MEKK2, confirmation, biochemical, single concentration, multiplex bead flow cytometry; binding response (% of control), % at 10 µM; 5,900 compounds, 2.4% hits; Alexa488-MEK5 binding to MEKK2 WT; actives lie on both sides; shares compounds with MEKK3 PB1 HTS; AID 1892, 2009; in the data active = binding response below about 16% or above about 210%; inactive = in between
MEKK2mut-MEK5: mutant MEKK2 PB1-MEK5 binding signal retest – biochemical, single concentration, multiplex bead flow cytometry, confirmation | shares compounds with MEKK3 PB1 HTS | Alexa488-MEK5 binding to MEKK2 mutant | percent response, % at 10 µM | 5,900 compounds, 2% hits; in the data active = percent response mostly above about 71%, no sharp cut-off; inactive = mostly below about 38%;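 note: higher means compound restores mutant binding toward wildtype level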
MEKK3 confirm: MEKK3 wild-type PB1 binding to MEK5, inhibitors, confirmation, biochemical, bead multiplex flow cytometry, single concentration, wildtype. shares compounds with MEKK3 PB1 HTS. Alexa488-MEK5 binding to MEKK3; active compounds read low. binding response (% of control), % at 10 µM. 5,900 compounds, 1.8% hits;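 active = binding response below 72% of control, or above a set upper limit, though filed actives all read lower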;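 note: 100% = DMSO only wells and 0% = binding blocked by excess unlabeled MEK5; lower values mean stronger disruption of MEK5 binding to MEKK3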
The depositor's hits bear a star; nt = no result shown; [ ] = dose if it differs, or a comment. Most compounds without a hit are left out; they make up all but 2.6% or so of the library.

SMILES	MEKK2 mut-MEK5	Hep lipid drop	MEKK2wt PB1 HTS	MEKK3 PB1 HTS	MEKK2wt confirm	MEKK2mut-MEK5	MEKK3 confirm
Cc1ccc(C)c(N2CC(C(=O)O)CC2=O)c1 (stereo not drawn)	-4.0	0.5	96.0	94.0	nt	nt	nt
CCOc1ccc(S(=O)(=O)N(CC)CC(=O)NCc2cccnc2)cc1C	0.0	-50.7	100.0	100.0	nt	nt	nt
COC(=O)c1cc(C(C)=O)c(C)[nH]c1=O	1.0	3.6	112.0	128.0*	96.0	-3.0	98.0
COc1ccccc1NC(=O)c1ccc(NC(=O)COC(=O)C2CCCCC2)cc1	1.0	11.7	112.0	137.0*	106.0	-1.0	108.0
COc1cc(C(=O)OC(C)CN2C(C)CCCC2C)cc(OC)c1OC (stereo not drawn)	3.0	4.6	105.0	106.0	nt	nt	nt
CCN(CC)CCN(C(=O)c1ccc(Br)s1)c1nc2cc3c(cc2s1)OCCO3	19.0	11.4	138.0*	103.0	129.0	26.0	104.0
CCCCCOC(=O)Cn1c(=O)oc2ccccc21	7.0	-5.7	109.0	105.0	nt	nt	nt
CCc1ccc(OCc2ccc(C(=O)OC)o2)cc1	1.0	-4.7	103.0	100.0	nt	nt	nt
C[C@H]1CC[C@]2(O[C@@H](CCO)C[C@H](O)[C@H]2O)O1	-3.0	nt	102.0	103.0	nt	nt	nt
COc1cccc(-c2c(C#N)c(N)nc3c2c(C)nn3-c2ccccc2)c1O	1.0	-15.0	104.0	111.0	nt	nt	nt
COc1ccc(/C=C(/C#N)C(=O)Nc2ccccc2C)cc1C(=O)O	0.0	0.5	106.0	108.0	nt	nt	nt
CC(C)(C=O)C1=CC(=O)c2ccccc2C1=O	1.0	11.6	105.0	154.0*	96.0	-2.0	99.0
OC(COC(c1ccc(Cl)cc1)c1ccc(Cl)cc1)CN1CCc2ccccc2C1 (stereo not drawn)	14.0	-53.9	164.0*	110.0	203.0	63.0	113.0
O=[N+]([O-])c1cccc(CSC2=NCCN2S(=O)(=O)c2ccccc2)c1	0.0	-0.5	102.0	102.0	nt	nt	nt
CCCNc1c(NS(=O)(=O)c2ccc(OC)c(OC)c2)c(=O)oc2ccccc12	0.0	-0.7	100.0	102.0	nt	nt	nt
CSc1cccc(NS(=O)(=O)c2cc(Br)cnc2N)c1	-6.0	-18.5	93.0	97.0	nt	nt	nt
O=C(NCc1cccc(C(F)(F)F)c1)c1ccc2c(c1)OCO2	4.0	-9.5	98.0	100.0	nt	nt	nt
C=CC[C@H]1CC(C)=C[C@H](CC=C)N1	195.0*	-0.5	203.0*	117.0	99.0	-3.0	100.0
BrC(/C=N/N1CCN(Cc2ccccc2)CC1)=C/c1ccccc1	11.0	-42.2	109.0	104.0	nt	nt	nt
CC1CCCN(Cc2c(O)ccc3c(=O)c(-c4nc5ccccc5s4)c(N)oc23)C1 (stereo not drawn)	25.0	nt	161.0*	111.0	155.0	30.0	104.0
OC(COc1cccc2ccccc12)CN1CCCC1 (stereo not drawn)	10.0	nt	139.0*	103.0	133.0	15.0	103.0
Cc1c(NC(=O)/C(=C\c2ccccc2)NC(=O)c2ccccc2)c(=O)n(-c2ccccc2)n1C	8.0	nt	125.0	130.0*	102.0	0.0	101.0
Cc1occc1-c1nnc(SCC(=O)Nc2ccc(F)cc2)n1Cc1ccccc1	-21.0	-4.6	2.0*[inhibitor]	2.0*[inhibitor]	96.0	-5.0	100.0
COc1ccc(/C=C/C(=O)NCCn2c(C)cc3ccccc32)cc1OC	5.0	-16.9	83.0	67.0*[inhibitor]	110.0	11.0	103.0
COc1ccc(CNC(=O)CN2c3ccccc3S(=O)(=O)c3ccccc32)cc1	1.0	7.3	106.0	103.0	nt	nt	nt
SMILES	MEKK2 mut-MEK5	Hep lipid drop	MEKK2wt PB1 HTS	MEKK3 PB1 HTS	MEKK2wt confirm	MEKK2mut-MEK5	MEKK3 confirm
CCn1c2ccccc2c2cc(NC(=O)COC(=O)c3cc(S(N)(=O)=O)c(Cl)cc3Cl)ccc21	-7.0	2.9	91.0	100.0	nt	nt	nt
CCC(=O)N(C)CCc1cc2c(c(OC)c1/C=N/Nc1ccc(C(=O)O)cc1)OCO2	30.0	16.2	119.0	132.0*	107.0	11.0	107.0
COc1cc(C2NC(=S)NC3=C2CCc2ccccc23)cc(OC)c1OC (stereo not drawn)	0.0	-20.6	109.0	142.0*	98.0	1.0	104.0
COc1ccc(NC(=O)C(=O)N2N=C(C(C)C)CC2(O)C(F)(F)F)cc1 (stereo not drawn)	-5.0	nt	97.0	95.0	nt	nt	nt
O=C(Nc1nccs1)c1ccc(CSc2ccccc2)o1	4.0	5.5	104.0	96.0	nt	nt	nt
O=C(NC1CCCCC1)c1ccc2[nH]c(=O)c(=O)[nH]c2c1	-1.0	12.4	98.0	100.0	nt	nt	nt
CC(=O)c1ccc(NS(=O)(=O)c2ccc3ccccc3c2)cc1	-1.0	2.2	95.0	73.0*[inhibitor]	106.0	2.0	99.0
CN(C)CCCn1c(=O)n(CCc2ccccc2)c(=O)c2c3c(sc21)CCCCC3	1.0	17.1	130.0	103.0	nt	nt	nt
CC(=O)Nc1ccc(S(=O)(=O)NCc2ccc3c(c2)cc(C)n3C)cc1	-14.0	nt	50.0*[inhibitor]	70.0*[inhibitor]	90.0	-9.0	97.0
CN(C)CCNc1oc(COc2ccc(-c3ccccc3)cc2)nc1C#N	34.0	nt	150.0*	106.0	141.0	30.0	107.0
O=C(NNC1=C(C(=O)C(F)(F)F)CCC1)c1ccc(Br)cc1	25.0*	4.2	124.0	125.0*	101.0	2.0	101.0
OC(COC(c1ccc(F)cc1)c1ccc(F)cc1)CN1CCc2ccccc2C1 (stereo not drawn)	1.0	-14.2	112.0	136.0*	115.0	5.0	100.0
Cc1ccc(C)n1-c1ccc(-c2ccn[nH]2)cc1	190.0*	-0.1	nt	15.0*[inhibitor]	101.0	-2.0	102.0
Cc1ccccc1-c1nn(-c2ccc(F)cc2F)cc1CNCCCN(C)C	23.0	-12.5	140.0*	105.0	146.0	29.0	109.0
COCc1cc(C)nc(SCC(=O)NC2CCCCC2C)c1C#N (stereo not drawn)	8.0	2.2	107.0	107.0	nt	nt	nt
CCN1/C(=C/c2ccc3cc(C)cc(C)c3[n+]2CC)Sc2cc(C)ccc21	13.0	-56.3	25.0*	34.0*[inhibitor]	19.0	-37.0	54.0*
